Measured values reported in ChEMBL document CHEMBL1137341, “Small-molecule inhibitors of histone acetyltransferase activity: identification and biological properties” (2006).
One block for each molecule: values may come before it. Calls of active or inactive are those of the source. No cut-off for these calls is given here.

Tests used:
U-937 [1] = assay: Inhibition of H3 histone acetylation in human U937 cells at 100 uM; format: functional, cell-based
Procedure, shortened: (§1)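 SAHA 5 µM pretreatment of U937 cells for 2 h, then wash and 4 h with vehicle or 100 µM compound. Acetyl-H3 and acetyl-α-tubulin detected by Western blot (50 µg total protein for tubulin, total ERKs as loading control).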

U-937 [2] = assay: Inhibition of HAT in human U937 cells at 50 uM; format: functional; set-up: scale not given: the % may be the effect or the level left
Procedure, shortened: (§2)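 Indirect ELISA for acetylated histone H3 using 10 µg U937 nuclear extract per well as HAT source; 90 min incubation with compound (25, 50 or 500 µM) or DMSO control. Acetylated H3 peptide standard curve; expressed as % inhibition relative to untreated extract (100%).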

U-937 [3] = assay: Inhibition of HAT in human U937 cells at 25 uM; format: functional; set-up: scale not given: the % may be the effect or the level left; procedure, shortened: as §2
U-937 [4] = assay: Inhibition of alpha-tubulin acetylation in human U937 cells at 100 uM; format: functional, cell-based; procedure, shortened: as §1
[5] = molecular target: Histone acetyltransferase GCN5 (Saccharomyces cerevisiae S288c) (UniProt Q03330); assay: Inhibition of Saccharomyces cerevisiae GCN5 at 0.6 mM
Chain of Histone acetyltransferase GCN5 (Saccharomyces cerevisiae S288c) (Q03330 whole entry): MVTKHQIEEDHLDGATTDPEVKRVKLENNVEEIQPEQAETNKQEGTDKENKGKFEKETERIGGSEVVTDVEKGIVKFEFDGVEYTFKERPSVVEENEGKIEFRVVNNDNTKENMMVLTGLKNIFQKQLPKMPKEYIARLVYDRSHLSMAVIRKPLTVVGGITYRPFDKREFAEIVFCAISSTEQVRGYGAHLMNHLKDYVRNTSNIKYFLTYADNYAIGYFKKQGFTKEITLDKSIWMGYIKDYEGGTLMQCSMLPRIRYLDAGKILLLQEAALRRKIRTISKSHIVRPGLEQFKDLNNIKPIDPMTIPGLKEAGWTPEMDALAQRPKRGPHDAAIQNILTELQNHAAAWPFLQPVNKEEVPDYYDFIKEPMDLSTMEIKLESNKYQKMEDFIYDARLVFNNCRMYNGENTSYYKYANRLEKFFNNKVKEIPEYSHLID
Procedure, shortened: (§3)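 Yeast strains (wild-type MK839, F221A and E173H GCN5 catalytic mutants, spt20∆) grown at 28 °C with 0.6 mM compound; ten-fold serial dilutions of liquid culture spotted on solid medium. Growth estimated by optical density as arbitrary units.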

Saccharomyces cerevisiae [6] = assay: Inhibition of Saccharomyces cerevisiae H3 histone acetylation at 1.5 mM; format: functional, organism-based
Procedure, shortened: (§4)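 Wild-type S. cerevisiae grown 16 h in YPD at 28 °C with 0.6, 1 or 1.5 mM compound; gcn5∆ strain run in parallel. Alkaline protein extraction, 15% SDS-PAGE, Western blot with anti-acetyl-H3 and anti-H3 antibodies, ECL detection.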

U-937 [7] = assay: Effect on granulocytic differentiation in human U937 cells measured as CD11c expression level at 1 mM after 30 hrs; format: functional
Procedure, shortened: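 U937 cells (RPMI, 10% FBS, 200 000 cells/mL) exposed 30 h to 1 mM. Stained with PE-conjugated CD11c, 30 min at 4 °C in the dark; PE mouse IgG1 as staining control; propidium iodide 0.25 µg/mL added and PI-positive cells excluded. Reported as percent CD11c-positive cells by FACS.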

U-937 [8] = assay: Inhibition of alpha-tubulin acetylation in human U937 cells at 2.5 mM; format: functional, cell-based
Procedure, shortened: (§5)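 U937 cells pretreated 2 h with 5 µM SAHA, washed, then incubated 4 h with vehicle or compound at 2.5 mM. Western blot for acetylated histone H3 and acetylated α-tubulin (50 µg protein on 10% gels, normalized to total ERKs).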

[9] = molecular target: Histone acetyltransferase GCN5 (Saccharomyces cerevisiae S288c) (UniProt Q03330); assay: Inhibition of GCN5-dependent HIS3-LacZ reporter gene transcription measured as level of beta-galactosidase activity in Saccharomyces cerevisiae in presence of 3-aminotriazole; format: functional
[10] = molecular target: Histone acetyltransferase GCN5 (Saccharomyces cerevisiae S288c) (UniProt Q03330); assay: Inhibition of GCN5-dependent HIS3-LacZ reporter gene transcription measured as level of beta-galactosidase activity in Saccharomyces cerevisiae; format: functional
Procedure, shortened: (§6)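 Yeast reporter strains: HIS3-LacZ (yPO14) grown 16 h in SD at 28 °C and then 4 h with 25 mM 3-aminotriazole; GAL10-CYC1-LacZ (yPO1569) grown 16 h in SD, washed, then 4 h in galactose SG medium. Compounds at 0.6 mM. β-Gal activity read in glass-bead extracts normalized to Bradford protein; 1 unit = 1 µmol o-nitrophenol/min.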

U-937 [11] = assay: Inhibition of HAT in human U937 cells at 500 uM; format: functional; set-up: scale not given: the % may be the effect or the level left; procedure, shortened: as §2
Saccharomyces cerevisiae [12] = assay: Inhibition of GCN5-independent GAL10-CYC1-LacZ reporter gene transcription measured as level of beta-galactosidase activity in Saccharomyces cerevisiae under galactose induction
Saccharomyces cerevisiae [13] = assay: Inhibition of Saccharomyces cerevisiae growth at 0.6 mM; format: functional, organism-based; procedure, shortened: as §3
U-937 [14] = assay: Cell cycle arrest at G1 phase in human U937 cells at 1 mM after 24 hrs; format: functional, cell-based
Procedure, shortened: (§7)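 U937 cells in RPMI with 10% FBS and antibiotics, held at 200 000 cells/mL, treated 24 h at 1 mM (DMSO stock). Cell cycle: 2.5 × 10^5 cells in hypotonic buffer with propidium iodide and RNase A, 30 min dark, flow cytometry; three experiments. Apoptosis: Annexin V/propidium iodide double staining by FACS.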

Saccharomyces cerevisiae [15] = assay: Inhibition of Saccharomyces cerevisiae H3 histone acetylation at 0.6 mM; format: functional, organism-based; procedure, shortened: as §4
U-937 [16] = assay: Inhibition of H3 histone acetylation in human U937 cells at 2.5 mM; format: functional, cell-based; procedure, shortened: as §5
Saccharomyces cerevisiae [17] = assay: Inhibition of GCN5-independent GAL10-CYC1-LacZ reporter gene transcription measured as level of beta-galactosidase activity in Saccharomyces cerevisiae; format: functional, organism-based; procedure, shortened: as §6
U-937 [18] = assay: Induction of apoptosis in human U937 cells at 1 mM after 24 hrs; format: functional; procedure, shortened: as §7
Saccharomyces cerevisiae [19] = assay: Inhibition of Saccharomyces cerevisiae H3 histone acetylation at 1 mM; format: functional, organism-based; procedure, shortened: as §4
Saccharomyces cerevisiae [20] = assay: Inhibition of growth of Saccharomyces cerevisiae E173H mutant at 0.6 mM; format: functional, organism-based; procedure, shortened: as §3
Saccharomyces cerevisiae [21] = assay: Inhibition of growth of Saccharomyces cerevisiae F221A mutant at 0.6 mM; format: functional, organism-based; procedure, shortened: as §3
Saccharomyces cerevisiae [22] = assay: Inhibition of growth of wild type Saccharomyces cerevisiae MK839 mutant at 0.6 mM; format: functional, organism-based; procedure, shortened: as §3
Saccharomyces cerevisiae [23] = assay: Inhibition of growth of Saccharomyces cerevisiae spt20delta mutant at 0.6 mM; format: functional, organism-based; procedure, shortened: as §3

Compound: CCCCCc1nc2ccccc2c(O)c1C(=O)O
Activity (U-937 [1]): Active
Activity (U-937 [2]): 30%
Activity (U-937 [3]): 24%
Activity (U-937 [4]): Active

Compound: C=CC/C=C\C/C=C\CCCCCCCc1cccc(O)c1C(=O)O [ANACARDIC ACID]
Activity (U-937 [2]): 15%

Compound: COc1cc(/C=C/C(=O)CC(=O)/C=C/c2ccc(O)c(OC)c2)ccc1O [CURCUMIN]
Activity (U-937 [2]): 17.5%

Compound: CCOC(=O)c1c(C)nc2ccccc2c1O
Activity [5]: inactive

Compound: C=C1C(=O)O[C@H](CCC)[C@H]1C(=O)O
Activity (U-937 [2]): 44%

Compound: CCOC(=O)c1cccnc1C
Activity (Saccharomyces cerevisiae [20]): inactive
Activity (Saccharomyces cerevisiae [21]): inactive
Activity (Saccharomyces cerevisiae [22]): inactive
Activity [9]: inactive
Activity [10]: inactive
Activity [5]: inactive
Activity (Saccharomyces cerevisiae [23]): inactive
Activity (Saccharomyces cerevisiae [17]): inactive
Activity (Saccharomyces cerevisiae [12]): inactive

Now from value to molecule, other results behind:

Activity [5]: inactive
Compound: O=C(O)c1cnc2ccccc2c1

Activity [5]: inactive
Compound: NC(=O)c1cnc2ccccc2c1

Activity [5]: inactive
Compound: Cc1ccc2ccccc2n1

Activity [9]: Active
Activity [10]: Active
Activity [5]: Active
Activity (Saccharomyces cerevisiae [12]): Active
Compound: CCOC(=O)c1cnc2ccccc2c1
Activity (Saccharomyces cerevisiae [6]): Active
Activity (U-937 [7]): 14%
Activity (U-937 [8]): Active
Activity (U-937 [11]): 25%
Activity (Saccharomyces cerevisiae [13]): Active

Activity [5]: inactive
Compound: CCOC(=O)c1ccc2ccccc2c1

Activity [9]: Active
Activity [10]: Active
Activity (Saccharomyces cerevisiae [17]): inactive
Activity (Saccharomyces cerevisiae [12]): inactive
Compound: CCOC(=O)c1cc2ccccc2nc1C
Activity (U-937 [7]): 8.8%
Activity (U-937 [14]): Active
Activity (U-937 [8]): Active
Activity (Saccharomyces cerevisiae [15]): Active
Activity (U-937 [11]): 32%
Activity (U-937 [16]): Active
Activity (U-937 [18]): 27%
Activity (Saccharomyces cerevisiae [19]): Active
Activity (Saccharomyces cerevisiae [13]): Active
